Each block holds one molecule with its values, some of them ahead of it.
How the values were obtained:
[1] = tested on: Coronary artery smooth muscle cell line; experiment: (§1) In vitro antiproliferative effect on cultured human coronary artery smooth muscle cells (hCASMC); type: functional, cell-based
In short: (§2)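 Human coronary artery smooth muscle cells seeded at 3×10^4 per well in SmGM2 growth medium; compound added from 1000× ethanol stock 3-4 h after seeding, ethanol vehicle controls, n = 4 per point. After 68-72 h cells trypsinized and viable (Trypan Blue negative) cells counted by hemacytometer; mean ± SD.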

[2] = Stent coated compound was evaluated for mercury displaceable NO after sterilization (Electron-Beam Radiation); type: functional
[3] = Stent coated compound was evaluated for mercury displaceable NO before sterilization (Electron-Beam Radiation); type: functional
[4] = species: Oryctolagus cuniculus; experiment: In vitro antiplatelet aggregatory effect in rabbit platelet rich plasma (PRP); type: functional
In short: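 Rabbit blood collected 10:1 into 3.8% trisodium citrate pH 6.5, spun 180g 15 min at 21 °C to give PRP. PRP preincubated 2 min at 37 °C with compound (500× ethanol stock), then aggregation induced with ADP (5–10 μM) and followed in an aggregometer; percent inhibition calculated relative to maximum aggregation amplitude.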

[5] = species: Homo sapiens; experiment: as §1; type: functional; in short: as §2
[6] = tested on: Oryctolagus cuniculus; experiment: In vivo nitric oxide(NO) release was determined by the coated stent compound in rabbit iliac at 6 hrs; value expressed as percent remaining nitric oxide; type: functional
In short: (§3)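 Coated stent deployed in rabbit iliac artery, position confirmed by angiography; 6 h later animal euthanized with 120 mg/kg iv sodium pentobarbital, stent recovered from the artery and nitrosothiol/NO content measured by chemiluminescence; retained content expressed relative to original load.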

[7] = tested on: Oryctolagus cuniculus; experiment: In vivo nitric oxide(NO) release was determined by the coated stent compound in rabbit iliac at 0 h; value expressed as mercury displaceable nitric oxide; type: functional
[8] = tested on: Oryctolagus cuniculus; experiment: In vivo nitric oxide(NO) release was determined by the coated stent compound in rabbit iliac at 6 hrs; value expressed as mercury displaceable nitric oxide; type: functional; in short: as §3
[9] = species: Oryctolagus cuniculus; experiment: Compound was evaluated to determine the stenosis in Rabbit Iliac Arteries value expressed as difference from polymer coated stents; type: functional
[10] = species: Oryctolagus cuniculus; experiment: Compound was evaluated to determine the stenosis in Rabbit Iliac Arteries; type: functional
[11] = species: Oryctolagus cuniculus; experiment: Compound was evaluated to determine the stenosis in Rabbit Iliac Arteries value expressed as difference from bare stents; type: functional
[12] = species: Oryctolagus cuniculus; experiment: Compound was evaluated to determine the stenosis in Rabbit Iliac Arteries value expressed as net effect of NO over paclitaxel coated stents; type: functional

SMILES: CC(=O)O[C@H]1C(=O)[C@@]2(C)C([C@H](OC(=O)c3ccccc3)[C@]3(O)C[C@H](OC(=O)[C@H](O)[C@@H](NC(=O)c4ccccc4)c4ccccc4)C(C)=C1C3(C)C)[C@]1(OC(C)=O)CO[C@@H]1C[C@@H]2OC(=O)CC(C)(C)S (some centres not stated)
IC50 [1]: 20 nM

SMILES: CC(=O)O[C@H]1C(=O)[C@@]2(C)C([C@H](OC(=O)c3ccccc3)[C@]3(O)C[C@H](OC(=O)[C@H](O)[C@@H](NC(=O)c4ccccc4)c4ccccc4)C(C)=C1C3(C)C)[C@]1(OC(C)=O)CO[C@@H]1C[C@@H]2OC(=O)CC(C)(C)SN=O (some centres not stated) [listing 1 of 2 here]
Activity [2]: 316 nM stent-1
Activity [3]: 349 nM stent-1

IC50 [4]: 10000 nM
SMILES: CC(=O)O[C@H]1C(=O)[C@@]2(C)C([C@H](OC(=O)c3ccccc3)[C@]3(O)C[C@H](OC(=O)[C@H](O)[C@@H](NC(=O)c4ccccc4)c4ccccc4)C(C)=C1C3(C)C)[C@]1(OC(C)=O)CO[C@@H]1C[C@@H]2OC(=O)CC(C)(C)SN=O (some centres not stated) [listing 2 of 2 here]
IC50 [5]: ~20 nM
Activity [6]: 65%
Activity [7]: 369 nmol/stent
Activity [8]: 214 nM stent-1

SMILES: CC(=O)O[C@H]1C(=O)[C@@]2(C)[C@H]([C@H](OC(=O)c3ccccc3)[C@]3(O)C[C@H](OC(=O)[C@H](O)[C@@H](NC(=O)c4ccccc4)c4ccccc4)C(C)=C1C3(C)C)[C@]1(OC(C)=O)CO[C@@H]1C[C@@H]2O [PACLITAXEL]
Activity [9]: -11%
Stenosis [10]: 22.6%
Activity [11]: 23%
IC50 [1]: ~1 nM

SMILES: CC(=O)O[C@H]1C(=O)[C@@]2(C)C([C@H](OC(=O)c3ccccc3)[C@]3(O)C[C@H](OC(=O)[C@H](O)[C@@H](NC(=O)c4ccccc4)c4ccccc4)C(C)=C1C3(C)C)[C@]1(OC(C)=O)CO[C@@H]1C[C@@H]2OC(=O)CC(C)(C)SN=O.CN(C)C(=O)CC1(SN=O)C2CC3CC(C2)CC1C3 (some centres not stated) [listing 1 of 2 here]
Activity [12]: -34%
Activity [9]: -41%
Activity [6]: 31%
Activity [7]: 627 nmol/stent
Activity [8]: 209 nM stent-1
Stenosis [10]: 15%
Activity [11]: -18%

SMILES: CN(C)C(=O)CC1(SN=O)C2CC3CC(C2)CC1C3 (configuration not stated)
Activity [6]: 5%
Activity [7]: 417 nmol/stent
Activity [8]: 18 nM stent-1
Activity [2]: 440 nM stent-1
Activity [3]: 436 nM stent-1
IC50 [1]: 15000 nM

SMILES: CC(=O)O[C@H]1C(=O)[C@@]2(C)C([C@H](OC(=O)c3ccccc3)[C@]3(O)C[C@H](OC(=O)[C@H](O)[C@@H](NC(=O)c4ccccc4)c4ccccc4)C(C)=C1C3(C)C)[C@]1(OC(C)=O)CO[C@@H]1C[C@@H]2OC(=O)CC(C)(C)SN=O.CN(C)C(=O)CC1(SN=O)C2CC3CC(C2)CC1C3 (some centres not stated) [listing 2 of 2 here]
Activity [2]: 746 nM stent-1
Activity [3]: 733 nM stent-1
